Source: ChEMBL document CHEMBL4765226, “Identification of a Human Toll-Like Receptor (TLR) 8-Specific Agonist and a Functional Pan-TLR Inhibitor in 2-Aminoimidazoles” (J Med Chem, 2016)
The source made the active and inactive calls.

Assays:
[1] = molecular target: T1, Toll-like receptor 8 (Homo sapiens) (UniProt Q9NR97); experiment: Agonist activity at TLR8 in human monocytes assessed as induction of NF-kappaB phosphorylation measured after 15 mins in presence of 10% FBS by Alexa fluor 647 dye based flow cytometry analysis; format: cell-based; conditions: Monocyte, filed as agonist, in the assay text read “PE-Cy7 dye” for “Alexa fluor 647 dye”
T1 sequence (whole entry): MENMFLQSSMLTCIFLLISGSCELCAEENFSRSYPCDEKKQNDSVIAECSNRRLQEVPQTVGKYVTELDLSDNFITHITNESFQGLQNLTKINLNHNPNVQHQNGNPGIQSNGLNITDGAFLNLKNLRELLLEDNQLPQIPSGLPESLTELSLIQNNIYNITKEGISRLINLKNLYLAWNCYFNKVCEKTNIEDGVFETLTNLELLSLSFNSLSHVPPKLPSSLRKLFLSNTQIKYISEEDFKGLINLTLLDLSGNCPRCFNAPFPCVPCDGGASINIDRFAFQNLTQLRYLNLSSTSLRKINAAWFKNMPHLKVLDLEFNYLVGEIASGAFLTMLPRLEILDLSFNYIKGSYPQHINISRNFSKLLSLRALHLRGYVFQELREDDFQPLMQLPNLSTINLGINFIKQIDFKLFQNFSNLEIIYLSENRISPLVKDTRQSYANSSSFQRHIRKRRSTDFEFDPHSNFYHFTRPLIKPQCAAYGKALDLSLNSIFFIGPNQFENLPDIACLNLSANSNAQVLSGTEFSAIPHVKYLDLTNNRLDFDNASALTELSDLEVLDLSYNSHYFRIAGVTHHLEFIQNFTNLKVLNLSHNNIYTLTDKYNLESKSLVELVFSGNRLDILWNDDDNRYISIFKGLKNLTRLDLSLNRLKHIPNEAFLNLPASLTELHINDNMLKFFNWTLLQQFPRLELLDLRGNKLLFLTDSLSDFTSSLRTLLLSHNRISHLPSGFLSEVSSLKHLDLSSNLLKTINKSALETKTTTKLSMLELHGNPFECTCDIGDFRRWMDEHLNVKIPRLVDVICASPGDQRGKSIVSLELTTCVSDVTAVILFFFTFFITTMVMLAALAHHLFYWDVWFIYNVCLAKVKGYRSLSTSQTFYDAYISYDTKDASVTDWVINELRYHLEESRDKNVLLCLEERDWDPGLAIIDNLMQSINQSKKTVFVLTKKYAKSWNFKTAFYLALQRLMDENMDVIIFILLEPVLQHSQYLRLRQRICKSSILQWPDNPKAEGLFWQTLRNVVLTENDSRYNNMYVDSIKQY
Procedure, shortened: (§1)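 Whole human blood with anticoagulant was added to serial compound dilutions in RPMI with 10% FBS and held at 37 °C for 15 min. Samples were lysed and fixed three times, permeabilized in ice-cold methanol for 30 min, then stained on ice for 60 min with anti-NF-κB p65-PECy7, p38MAPK-PE and ERK1/2-AlexaFluor 647. Flow cytometry acquired 100,000 gated events; monocytes and polymorphonuclear cells were gated.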

[2] = molecular target: T1, Toll-like receptor 8 (Homo sapiens); experiment: Agonist activity at TLR8 in human polymorphonuclear leucocyte cells assessed as induction of NF-kappaB phosphorylation measured after 15 mins in presence of 10% FBS by Alexa fluor 647 dye based flow cytometry analysis; format: tissue-based; conditions: filed as agonist, in the assay text read “PE-Cy7 dye” for “Alexa fluor 647 dye”; procedure, shortened: as §1
[3] = molecular target: T1, Toll-like receptor 8 (Homo sapiens); experiment: Agonist activity at TLR8 in human PBMC cells assessed as induction of TNFalpha production incubated for 16 hrs by immunoassay; format: cell-based; conditions: filed as agonist
Procedure, shortened: (§2)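 Fresh human PBMCs isolated from venous blood, plated at 10^5 cells in 100 µL per well and stimulated for 16 h with graded concentrations of compound. Supernatants were collected by centrifugation and assayed in duplicate with a multiplexed cytokine/chemokine magnetic bead array.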

[4] = molecular target: T1, Toll-like receptor 8 (Homo sapiens); experiment: Agonist activity at TLR8 in human PBMC cells assessed as induction of IL-1beta production incubated for 16 hrs by immunoassay; format: cell-based; conditions: filed as agonist; procedure, shortened: as §2
[5] = molecular target: T1, Toll-like receptor 8 (Homo sapiens); experiment: Agonist activity at TLR8 in human PBMC cells assessed as induction of IL-6 production incubated for 16 hrs by immunoassay; format: cell-based; conditions: filed as agonist; procedure, shortened: as §2
[6] = molecular target: T1, Toll-like receptor 8 (Homo sapiens); experiment: Agonist activity at TLR8 in human PBMC cells assessed as induction of IL-12p40 production incubated for 16 hrs by immunoassay; format: cell-based; conditions: filed as agonist; procedure, shortened: as §2
[7] = molecular target: T1, Toll-like receptor 8 (Homo sapiens); experiment: Agonist activity at TLR8 in human PBMC cells assessed as induction of IFNgamma production incubated for 16 hrs by immunoassay; format: cell-based; conditions: filed as agonist; procedure, shortened: as §2
[8] = molecular target: T1, Toll-like receptor 8 (Homo sapiens); experiment: Agonist activity at TLR8 in human PBMC cells assessed as induction of MCP1 production incubated for 16 hrs by immunoassay; format: cell-based; conditions: filed as agonist; procedure, shortened: as §2
[9] = molecular target: T1, Toll-like receptor 8 (Homo sapiens); experiment: Agonist activity at TLR8 in human PBMC cells assessed as induction of MIP-1alpha production incubated for 16 hrs by immunoassay; format: cell-based; conditions: filed as agonist; procedure, shortened: as §2
[10] = molecular target: T1, Toll-like receptor 8 (Homo sapiens); experiment: Agonist activity at TLR8 in human PBMC cells assessed as induction of MIP-1beta production incubated for 16 hrs by immunoassay; format: cell-based; conditions: filed as agonist; procedure, shortened: as §2

Measured: Activity

CCCCCc1cc2ccccc2nc1N
active: [1] Dose-dependent effect | [2] Dose-dependent effect

CCCCCn1c(N)nc2c(C)cccc21
active: [3] | [4] | [5] | [6] | [7] | [8] | [9] | [10] | [1] Dose-dependent effect | [2] Dose-dependent effect

CCCCCc1cc2c(CCCCCN)cccc2nc1N
active: [1] Dose-dependent effect | [2] Dose-dependent effect
